Measured values: ChEMBL document CHEMBL4017522, “Stilbene Boronic Acids Form a Covalent Bond with Human Transthyretin and Inhibit Its Aggregation” (J Med Chem, 2017)
Calls of active or inactive are those of the source. The rule behind the calls is not given here.

Columns and labels:
Transthyretin [1] = biological target: T1, Transthyretin (Homo sapiens, UniProt P02766); experiment: Inhibition human wild type TTR expressed in Escherichia coli BL-21 assessed as fibril formation at 14.4 uM incubated for 30 mins after 96 hrs by light scattering method relative to control; design: scale not given: the % may be the effect or the level left
Summary of the method: (§1)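 Ligand (7.2 or 14.4 μM) preincubated 30 min with TTR tetramers (7.2 μM, wild-type or V30M), then diluted twofold into 50 mM sodium acetate, pH 4.4, 100 mM KCl. Turbidity read as A400 at 0 and 96 h, four replicates; percent fibril formation = ligand-well A400 gain over DMF vehicle-well gain ×100, standard deviations propagated.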

[2] = system: Transthyretin (Homo sapiens), P02766 [V50M]; experiment: Inhibition of human TTR V30M mutant expressed in Escherichia coli BL-21 assessed as fibril formation at 7.2 uM incubated for 30 mins measured after 96 hrs by light scattering method relative to control; design: scale not given: the % may be the effect or the level left
[3] = system: Transthyretin (Homo sapiens), P02766 [V50M]; experiment: Inhibition of human TTR V30M mutant expressed in Escherichia coli BL-21 assessed as fibril formation at 14.4 uM incubated for 30 mins measured after 96 hrs by light scattering method relative to control; design: scale not given: the % may be the effect or the level left
Transthyretin [4] = biological target: T1, Transthyretin; experiment: Inhibition of human wild type TTR expressed in Escherichia coli BL-21 assessed as fibril formation at 7.2 uM incubated for 30 mins measured after 96 hrs by light scattering method relative to control; design: scale not given: the % may be the effect or the level left; summary of the method: as §1
Transthyretin [5] = biological target: T1, Transthyretin; experiment: Competitive binding affinity to human wild type TTR expressed in Escherichia coli BL-21 assessed as equilibrium dissociation constant of second site in presence of ANS by spectrofluorometer
Transthyretin [6] = biological target: T1, Transthyretin; experiment: Reversible binding affinity to human wild type TTR expressed in Escherichia coli BL-21 at 360 uM by mass spectrometry

SMILES: O=C(O)c1cccc(/C=C/c2ccc(B(O)O)cc2Cl)c1
- Activity (Transthyretin [1]): 4%
- Activity [2]: 32%
- Activity [3]: 10%
- Activity (Transthyretin [4]): 16%
- Kd (Transthyretin [5]): 450 nM

SMILES: OB(O)c1ccc(/C=C/c2cc(O)cc(O)c2)cc1
- Activity (Transthyretin [1]): 9%
- Activity [2]: 48%
- Activity [3]: 23%
- Activity (Transthyretin [4]): 21%
- Kd (Transthyretin [5]): 470 nM

SMILES: O=C(O)c1cccc(/C=C/c2ccc(O)cc2Cl)c1
- Activity (Transthyretin [1]): 3%
- Activity [2]: 41%
- Activity [3]: 9%
- Activity (Transthyretin [4]): 21%
- Kd (Transthyretin [5]): 470 nM

SMILES: O=C(O)c1ccc2nc(-c3cc(Cl)cc(Cl)c3)oc2c1
- Activity (Transthyretin [1]): 0%
- Activity [2]: 5%
- Activity [3]: 8%
- Activity (Transthyretin [4]): 22%

SMILES: O=C(O)c1cccc(/C=C/c2ccc(B(O)O)cc2)c1
- Activity (Transthyretin [1]): 11%
- Activity [2]: 48%
- Activity [3]: 28%
- Activity (Transthyretin [4]): 21%
- Kd (Transthyretin [5]): 990 nM

SMILES: O=C(O)c1cccc(/C=C/c2ccc(O)cc2)c1
- Activity (Transthyretin [1]): 77%
- Activity [2]: 112%
- Activity [3]: 120%
- Activity (Transthyretin [4]): 75%
- Kd (Transthyretin [5]): 1800 nM

SMILES: OB(O)c1cccc(/C=C/c2ccc(B(O)O)cc2Cl)c1
- Activity (Transthyretin [1]): 10%
- Activity [2]: 54%
- Activity [3]: 16%
- Activity (Transthyretin [4]): 26%

SMILES: Oc1cc(O)cc(/C=C/c2ccc(O)cc2Cl)c1
- Activity (Transthyretin [1]): 7%
- Activity [2]: 44%
- Activity [3]: 14%
- Activity (Transthyretin [4]): 22%
- Kd (Transthyretin [5]): 730 nM

SMILES: Oc1ccc(/C=C/c2cc(O)cc(O)c2)cc1 [RESVERATROL]
- Activity (Transthyretin [1]): 9%
- Activity (Transthyretin [4]): 28%
- Kd (Transthyretin [5]): 470 nM

SMILES: Oc1ccc(/C=C/c2ccc(O)cc2Cl)c(Cl)c1
- Activity (Transthyretin [1]): 12%
- Activity [2]: 62%
- Activity [3]: 27%
- Activity (Transthyretin [4]): 30%
- Kd (Transthyretin [5]): 820 nM

SMILES: OB(O)c1ccc(/C=C/c2ccc(B(O)O)cc2Cl)c(Cl)c1
- Activity (Transthyretin [1]): 3%
- Activity (Transthyretin [6]): Active
- Activity [2]: 32%
- Activity [3]: 8%
- Activity (Transthyretin [4]): 20%
- Kd (Transthyretin [5]): 470 nM

SMILES: OB(O)c1ccc(/C=C/c2cc(O)cc(O)c2)c(Cl)c1
- Activity (Transthyretin [1]): 4%
- Activity [2]: 36%
- Activity [3]: 12%
- Activity (Transthyretin [4]): 19%
- Kd (Transthyretin [5]): 440 nM
